Data published in ChEMBL document CHEMBL1148965, “Cytotoxic and other metabolites of Aspergillus inhabiting the rhizosphere of Sonoran desert plants” (J Nat Prod, 2004).
Calls of active or inactive are those of the source. No cut-off for these calls is given here.

Experiments:
MCF7 [1] = test: Cytotoxicity against human MCF7 cells by MTT assay; type: functional, cell-based
Method in brief: (§1)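 Cells were exposed to DMSO-dissolved samples for 72 h in RPMI-1640 with 10% fetal bovine serum. Viability was read by tetrazolium (MTT) colorimetry. IC50 was taken as the concentration giving 50% inhibition of cell proliferation/survival. WI-38 are normal human primary fibroblasts.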

MIA PaCa-2 [2] = test: Cytotoxicity against human MIAPaCa2 cells by MTT assay; type: functional, cell-based; method in brief: as §1
[3] = Cytotoxicity against human WI38 cells by MTT assay; type: cell-based; settings: WI-38; method in brief: as §1
SF-268 [4] = test: Cytotoxicity against human SF268 cells by MTT assay; type: functional, cell-based; method in brief: as §1
NCI-H460 [5] = test: Cytotoxicity against human NCI-H460 cells by MTT assay; type: functional, cell-based; method in brief: as §1
NCI-H460 [6] = test: Cytotoxicity against human NCI-H460 cells at 10 ug/mL by MTT assay; type: functional, cell-based
MCF7 [7] = test: Cytotoxicity against human MCF7 cells at 10 ug/mL by MTT assay; type: functional, cell-based
MIA PaCa-2 [8] = test: Cytotoxicity against human MIAPaCa2 cells at 10 ug/mL by MTT assay; type: functional, cell-based
SF-268 [9] = test: Cytotoxicity against human SF268 cells at 10 ug/mL by MTT assay; type: functional, cell-based
[10] = Cytotoxicity against human WI38 cells at 10 ug/mL by MTT assay; type: cell-based; settings: wi-38

| Structure (SMILES) | IC50 (MCF7 [1]) [µM] | IC50 (MIA PaCa-2 [2]) [µM] | IC50 [3] [µM] | IC50 (SF-268 [4]) [µM] | IC50 (NCI-H460 [5]) [µM] | Activity (NCI-H460 [6]) | Activity (MCF7 [7]) | Activity (MIA PaCa-2 [8]) | Activity (SF-268 [9]) | Activity [10] |
| --- | --- | --- | --- | --- | --- | --- | --- | --- | --- | --- |
| C=C(C)C1(O)OC(=O)C=C1OC (stereo not given) [PENICILLIC ACID] | 12.8 | 8 | 57.5 | 20 | 5.8 |  |  |  |  |  |
| C/C=C/C1=CC(=O)[C@](C)(/C=C/C=C/CC)O1 | 11.7 | 6.3 |  | 6.8 | 5.5 |  |  |  |  |  |
| COC1=CC(=O)C[C@](C)(O)[C@H]1O (relative stereo) |  |  |  |  |  | inactive | inactive | inactive | inactive | Non-toxic |
| C[C@H]1CCC/C=C/C(=O)c2c(O)cc(O)cc2CC(=O)O1 [DEHYDROCURVULARIN] | 1.3 | 1.9 | 3.6 | 2.5 | 1.1 |  |  |  |  |  |
| C[C@H]1CCCC(O)CC(=O)c2c(O)cc(O)cc2CC(=O)O1 (stereo not given in full) | 2 | 3.3 | 11.6 | 4.1 | 2.1 |  |  |  |  |  |
| C=CC(C)(C)[C@]12CC3C(=O)Nc4ccccc4C(=O)N3[C@H]1N(C(C)=O)c1ccccc12 (stereo not given in full) |  |  |  |  |  | inactive | inactive | inactive | inactive | Non-toxic |
| COc1cccc2c1C(=O)c1c(O)c3c(c(O)c1C2=O)C[C@@](O)(C(=O)CO)C[C@@H]3O[C@H]1C[C@H](N)[C@H](O)[C@H](C)O1 [DOXORUBICIN] |  |  | 0.3 |  | 0.01 |  |  |  |  |  |
| COC1CCC[C@H](C)OC(=O)Cc2cc(O)cc(O)c2C(=O)C1 (stereo not given in full) | 0.6 | 1.2 | 1.7 | 0.9 | 0.9 |  |  |  |  |  |
| C=CC(C)(C)c1[nH]c2ccccc2c1C1=C(O)C(=O)C(c2c[nH]c3ccccc23)=C(CC=C(C)C)C1=O [TERREQUINONE A] | 6.8 | 5.4 |  | 13.9 | 5.6 |  |  |  |  |  |
| CC/C=C/C=C/[C@]1(C)OC(CC(C)O)=CC1=O (stereo not given in full) [TERREFURANONE] |  |  |  |  |  | inactive | inactive | inactive | inactive | Non-toxic |
| COCC(C)C1(O)OC(=O)C=C1OC (stereo not given) |  |  |  |  |  | inactive | inactive | inactive | inactive | Non-toxic |
| COC1=CC(=O)OC1(O)C(C)C (stereo not given) |  |  |  |  |  | inactive | inactive | inactive | inactive | Non-toxic |
